CHOP UPR activ – activators of apoptotic arm of unfolded protein response (CHOP); CHO-CHOP luciferase reporter, UPR activation, luminescence; percent of tunicamycin response over DMSO baseline; activation, % at 10 µM; 0.34% of 330,000 active; AID 449763;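 active = at 10 µM dose, activation of 40% or more, normalized to positive control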;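 also: 100% = tunicamycin at 10 µg/mL and 0% = DMSO alone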
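Test system: CHO-CHOP cells, stable luciferase reporter of PERK-eIF2a-CHOP signalling | Quantity: 500 CHO-CHOP cells per well | Buffer or medium: F12 plus 10% serum | Compound dosing: 10 µM single point, 0.5% DMSO | Schedule: 6 h compound treatment, 37 °C | Signal: Luciferase luminescence | Control set: Tunicamycin high control, DMSO low control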
Apaf-1 inh – blocks human Apaf-1 apoptosome activity; O14727; reconstituted apoptosome caspase-3 activity, DEVD-Rh110 fluorescence; inhibition, % at 20 µM; 0.71% of 330,000 active; AID 489030; active = inhibition of at least 40% at 20 µM;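 also: plate controls were DMSO wells for no effect and DEVD-CHO caspase inhibitor wells for full effect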
Target sequence (O14727 whole entry, looked up): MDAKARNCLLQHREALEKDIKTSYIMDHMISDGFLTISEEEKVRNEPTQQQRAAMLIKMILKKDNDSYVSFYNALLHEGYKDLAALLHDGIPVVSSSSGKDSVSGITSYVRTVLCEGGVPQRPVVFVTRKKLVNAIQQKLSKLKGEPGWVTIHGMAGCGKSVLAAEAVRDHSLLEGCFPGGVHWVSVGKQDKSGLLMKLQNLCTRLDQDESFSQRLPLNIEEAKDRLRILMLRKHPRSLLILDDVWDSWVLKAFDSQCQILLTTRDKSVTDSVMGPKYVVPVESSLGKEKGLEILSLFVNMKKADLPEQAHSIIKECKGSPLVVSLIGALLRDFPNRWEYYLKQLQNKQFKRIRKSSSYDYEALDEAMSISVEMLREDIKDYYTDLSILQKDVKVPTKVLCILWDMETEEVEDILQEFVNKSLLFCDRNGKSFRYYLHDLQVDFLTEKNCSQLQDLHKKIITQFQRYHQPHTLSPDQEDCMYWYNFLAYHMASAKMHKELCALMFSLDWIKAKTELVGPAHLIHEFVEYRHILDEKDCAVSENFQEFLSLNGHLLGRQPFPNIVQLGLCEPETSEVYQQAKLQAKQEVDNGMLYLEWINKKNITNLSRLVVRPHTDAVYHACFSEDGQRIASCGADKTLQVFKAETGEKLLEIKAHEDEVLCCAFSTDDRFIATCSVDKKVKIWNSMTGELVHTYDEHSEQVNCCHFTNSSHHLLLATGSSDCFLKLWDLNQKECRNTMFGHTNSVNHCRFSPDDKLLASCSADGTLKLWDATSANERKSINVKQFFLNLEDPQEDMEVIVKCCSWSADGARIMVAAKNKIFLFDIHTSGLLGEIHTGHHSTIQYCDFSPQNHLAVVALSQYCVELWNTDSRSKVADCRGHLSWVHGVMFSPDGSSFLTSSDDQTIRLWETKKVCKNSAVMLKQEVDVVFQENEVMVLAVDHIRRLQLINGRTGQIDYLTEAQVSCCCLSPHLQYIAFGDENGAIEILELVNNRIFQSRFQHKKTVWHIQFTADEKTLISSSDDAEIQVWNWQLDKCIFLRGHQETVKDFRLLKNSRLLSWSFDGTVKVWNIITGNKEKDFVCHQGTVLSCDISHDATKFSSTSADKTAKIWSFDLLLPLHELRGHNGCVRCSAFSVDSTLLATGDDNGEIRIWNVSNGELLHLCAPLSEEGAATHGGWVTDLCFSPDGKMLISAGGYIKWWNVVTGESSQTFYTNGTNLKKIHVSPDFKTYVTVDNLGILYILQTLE
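Assay system – apoptosome proteins · Medium – Hepes buffer, pH 7.5 · Also added – cytochrome c with DEVD-Rh110 · Timing – 30 min compound preincubation, 50 min activation, room temperature · Detection – Rh110 fluorescence, excitation 480 nm, emission 540 nm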
XBP1 UPR activ – activators of adaptive arm of unfolded protein response (XBP1); CHO-XBP1 luciferase reporter, IRE1-XBP1 UPR activation, luminescence; percent of tunicamycin response, DMSO as zero; AID 463104; 0.33% of 330,000 active; activation, % at 20 µM;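 active = versus positive control, 20 µM dose yields 30% or more activation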;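 also: 100% = tunicamycin at 10 µg/mL and 0% = DMSO only wells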
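assay system = CHO-XBP1 luciferase reporter cells | amount = 1000 cells/well | buffer or medium = F12 plus 10% FBS | compound dosing = single point, 20 µM final compound, 1% DMSO | incubation = 16-18 h cell attachment at 37 °C, then 6 h compound exposure | detection = Steady-Glo luminescence read | controls = tunicamycin 10 µg/mL and vehicle-only wells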
Mdm2-MdmX inh – human Mdm2/MdmX binding inhibition; O15151+Q00987; SaOS-2 split-luciferase Mdm2/MdmX complementation, luminescence; inhibition, % at 8 µM; 3% of 330,000 active;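 active = inhibition of at least 50% at 8 µM in the primary screen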
UBC13 polyUb – blocks human UBC13 polyubiquitin chain formation; 0.47% of 330,000 active; AID 485273; inhibition, % at 20 µM; TR-FRET; in the data active = inhibition above about 45%, passing the limit was not always enough
Mdm2-MdmX conf – human Mdm2/MdmX binding inhibition, confirmed; shares compounds with Mdm2-MdmX inh; luminescent assay; inhibition, % at 8 µM; 55% of 10,000 active; AID 489028; in the data active = inhibition above about 40%
FLuc counter – inhibits full-length luciferase, flagging false Mdm2/MdmX hits | SaOS-2 full-length luciferase counterscreen, luminescence | inhibition, % at 8 µM | AID 504607 | 77% of 6,200 active | shares compounds with Mdm2-MdmX inh;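 active = mean inhibition at 8 µM reaching about 37%, which flags the compound as non-specific, limit read from the data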;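 also: p53-null SaOS-2 cells with luciferase driven by a doxycycline-inducible promoter; compound on cells about two nights before reading with doxycycline added after day one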
An asterisk follows results filed as active; . = not tested or not shown. Most compounds without a hit are left out; they make up all but 4.1% or so of the library.

SMILES	CHOP UPR activ	Apaf-1 inh	XBP1 UPR activ	Mdm2-MdmX inh	UBC13 polyUb	Mdm2-MdmX conf	FLuc counter
O=C(/C=C/c1cc(Br)ccc1O)c1ccco1	3.5	16.3	2.3	17.8	-16.4	.	.
Cn1c(=O)c2c(ncn2CC(=O)N/N=C/C=C\c2ccccc2[N+](=O)[O-])n(C)c1=O	2.9	-3.5	-2.7	1.8	-15.3	.	.
CCCC(=O)NC(c1cccs1)c1cc(Cl)c2cccnc2c1O (configuration not stated)	-1.0	16.6	-1.0	81.6*	-35.1	68.7*	24.8
Cc1ccc2c(-c3csc(N)n3)c[nH]c2c1	1.8	26.1	2.5	12.8	-27.2	.	.
Cc1cccc(S(=O)(=O)Nc2cccc3c2C(=O)c2ccccc2-3)c1	-0.1	21.6	0.3	-9.4	-22.1	.	.
Cc1[nH]c2ccccc2c1C(=O)CSc1nc2ccccc2c(=O)n1CCCN1CCOCC1	5.5	30.7	8.5	58.8*	25.8	15.2	.
Cc1cc(NC(=O)CSc2nc(-c3ccco3)cc(C(F)(F)F)n2)no1	-1.4	-2.5	22.9	65.0*	-8.5	52.8*	76.7*
Cc1sc2ncnc(N3CCC(C(=O)Nc4nc(-c5ccc(F)cc5)cs4)CC3)c2c1C	5.6	18.4	-0.1	94.2*	-5.4	90.0*	60.3*
CC(O)/C=C/c1ccc2ccccc2n1 (configuration not stated)	2.2	-3.1	-0.6	59.8*	-15.6	22.2	.
COc1ccc(C(=O)Nc2cc(C)c3c(=O)oc4ccccc4c3n2)cc1	-1.5	-4.9	0.8	73.8*	5.9	25.1	.
Cc1ccc2sc(N(CCCN(C)C)C(=O)c3ccc(S(=O)(=O)N(C)C4CCCCC4)cc3)nc2c1C	2.5	39.1	14.2	98.6*	23.4	54.0*	66.9*
COc1cccc(NC(=O)c2cc(-c3cccnc3)nc3c(Cl)cccc23)c1	2.8	-1.5	-2.3	25.1	-1.5	.	.
Cc1nc(SCC(=O)Nc2ccccc2C(F)(F)F)c2c(=O)n(C)c(=O)n(C)c2n1	-0.2	-5.4	2.7	95.0*	-3.8	1.8	.
COc1cccc(N2CCN(C(=O)CN(C)S(=O)(=O)c3ccc4c(c3)c(=O)n(C)c(=O)n4C)CC2)c1	0.0	0.6	1.1	16.8	-1.7	.	.
CSc1ccc(CN2CCN(C(=O)CC(C)C)CC2)cc1	-0.2	5.0	-1.6	16.1	2.4	.	.
CN(C)CCNc1oc(COc2ccc(Cl)cc2)nc1C#N	2.8	-1.7	-1.9	-1.9	8.5	.	.
Oc1c(C(Nc2cccc(C(F)(F)F)c2)c2ccncc2)ccc2cccnc12 (configuration not stated)	11.9	3.5	6.5	60.5*	-18.0	49.0*	21.1
COc1cc([N+](=O)[O-])cc(/C=N/NC(=O)c2ccc(C)nc2)c1O	-0.9	9.1	-1.9	66.9*	-102.2	54.0*	80.7*
CC(=O)c1ccc(N/N=C(/C(N)=O)C2=NC(C)(C)Cc3ccccc32)cc1	0.0	19.1	1.2	63.1*	-4.1	38.6	63.4*
O=C(N/N=C/c1sc(N2CCOCC2)nc1-c1ccccc1)c1cccc(S(=O)(=O)N2CCOCC2)c1	1.4	12.3	-1.8	75.6*	-15.1	69.7*	42.7*
Cc1cc(C)cc(NC(=O)Nc2ccc3c(c2)N(C)C(=O)CS3)c1	0.3	20.7	-4.0	45.9	-8.4	.	.
O=C(N/N=C/c1ccc(Cl)c([N+](=O)[O-])c1)c1cc(-c2ccccc2)nc2ccccc12	12.2	-12.1	3.0	100.2*	-8.2	7.5	.
CC12COC3(C(=O)Nc4ccc(F)cc4)CC1CCC32C (configuration not stated)	2.7	-2.2	-0.6	19.3	-0.9	.	.
COc1ccc(C(=O)N/N=C(/C)c2cccc(NC(=O)c3ccccc3F)c2)cc1	3.4	13.4	-2.4	52.7*	2.8	4.8	.
CC1CC2C3CCC4=CC(=O)C=CC4(C)[C@@]3(Cl)C(O)CC2(C)C1(O)C(=O)CO (some centres not stated)	2.2	-4.8	-3.0	-10.6	-3.7	.	.
SMILES	CHOP UPR activ	Apaf-1 inh	XBP1 UPR activ	Mdm2-MdmX inh	UBC13 polyUb	Mdm2-MdmX conf	FLuc counter
COc1ccc(N2CCN(C(=O)c3cc(-c4cccs4)nc4ccccc34)CC2)cc1	-0.6	25.3	-3.1	-14.8	-10.5	.	.
COC(=O)c1ccc(OCCN2CCCCCC2)cc1	-0.5	-3.5	0.3	12.7	-6.7	.	.
CC(=O)NC12CC3CC(C1)CC(C(=O)NCc1ccc(C)cc1)(C3)C2	3.1	8.5	-4.9	-4.2	-4.5	.	.
O=C(Cn1ncc(Cl)c(Cl)c1=O)NC(=O)NC1CCCCC1	-1.4	34.6	-9.4	100.2*	-17.8	96.7*	50.0*
CCOC(=O)c1ccc(NC(=O)Cn2nc(C)c3ccccc3c2=O)cc1	-0.1	3.0	-3.0	15.9	-6.4	.	.
Cc1ccc(S(=O)(=O)N2CCCCC2)cc1NC(=O)Cn1ncc(Cl)c(Cl)c1=O	0.2	15.1	-8.4	96.8*	-13.6	99.2*	54.5*
O=C(NCCCN1CCCCCC1)c1ccc2c(Cl)c3c(nc2c1)CCCC3	0.0	26.4	-1.3	58.6*	29.2	21.1	.
Cc1cccc(CC(Cc2nc3ccccc3[nH]2)c2nc3ccccc3[nH]2)c1 (configuration not stated)	2.3	-1.9	-4.1	75.2*	-14.5	4.0	.
O=C(c1ccco1)N1CCN(C(=O)c2cnn3c2NC(c2cccs2)CC3C(F)(F)F)CC1 (configuration not stated)	0.4	-11.0	-3.1	11.8	-4.4	.	.
CCOC(=O)c1c(C)sc2c1N(C(=O)CCl)c1cc(Cl)ccc1S2	14.3	35.0	-6.9	100.3*	9.9	77.4*	46.6*
CCOc1ccc(Br)cc1C(=O)N/N=C/c1cccc(C)n1	-0.8	5.0	-0.9	-0.7	-5.8	.	.
CC(=O)N1CCC2(CC1)CC(=O)c1cc(Cl)ccc1O2	0.3	-0.1	-0.5	-12.1	6.9	.	.
CCOc1ccc(N(CC(=O)Nc2ccc(OC)cc2)C2=NC3CS(=O)(=O)CC3S2)cc1 (configuration not stated)	-0.4	13.4	-2.2	-19.1	-9.6	.	.
O=C(CSc1ncn[nH]1)Nc1ccc(Cl)c(Cl)c1	1.9	-3.9	-4.9	19.2	4.7	.	.
O=C(CCCN1C(=O)/C(=C/c2ccccc2Cl)SC1=S)Nc1ccccn1	-4.1	9.6	-5.5	66.6*	3.2	55.0*	21.1

Assay outcomes from PubChem BioAssay.
